Test results published in ChEMBL document CHEMBL5724801, “EUbOPEN Chemogenomics Library - Multiplex” (2024).
Values joined by “and” are separate entries in the source; they are usually repeats but may differ in a detail not shown here. Equal entries are not always repeated.

System: Fibroblast
Experiment: Multiplex assay against human fibroblast
Assay type: toxicity, cell-based
Outline: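 Compound was added to live cells that had been stained at seeding with Hoechst33342, BioTracker Green Microtubule Cytoskeleton Dye, MitoTracker Red and Annexin V Alexa Fluor 680, and imaging followed on a CQ1 microscope at 37°C and 5% CO2. CellPathfinder machine-learning gating divided cells into Hoechst high-intensity objects or normal cells, normal cells into healthy, pyknosed or fragmented nuclei, and pyknosed cells into mitotic or apoptotic. Tubulin, mitochondrial-mass and membrane-permeability phenotypes are per cents of healthy-nucleus cells.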

[1] = 12 h, 1 µM, compound concentration 1 uM
[2] = 12 h, 10 µM, compound concentration 10 uM
[3] = 24 h, 1 µM, compound concentration 1 uM
[4] = 24 h, 10 µM, compound concentration 10 uM
[5] = 48 h, 1 µM, compound concentration 1 uM
[6] = 48 h, 10 µM, compound concentration 10 uM

CC(C)C[C@H](CO)Nc1nc(S[C@@H](C)c2ccccc2)nc2nc(N)sc12 [AZD-8797]
Population Apoptotic (%) [1]: 25% and 31% | Population Fragmented Nuclei (%) [1]: 23% and 22% | Population Healthy Nuclei (%) [1]: 62% and 55% | Population Hoechst High Intensity Objects (%) [1]: 1% and 4% | Population Mitochondria Different-Phenotype (%) [1]: 3% and 6% | Population Mitotic Cells (%) [1]: 75% and 68% | Population Normal (%) [1]: 98% and 95% | Population Pyknosed Nuclei (%) [1]: 13% and 21% | Population Tubulin-Different-Phenotype (%) [1]: 23% and 46% | Total Cell Count [1]: 146 and 92 | Population Apoptotic (%) [2]: 38% and 36% | Population Fragmented Nuclei (%) [2]: 18% and 36% | Population Healthy Nuclei (%) [2]: 64% and 41% | Population Hoechst High Intensity Objects (%) [2]: 3% and 5% | Population Membrane Permeable-Phenotype (%) [2]: 0% and 10% | Population Mitotic Cells (%) [2]: 61% and 64% | Population Normal (%) [2]: 96% and 94% | Population Pyknosed Nuclei (%) [2]: 17% and 21% | Population Tubulin-Different-Phenotype (%) [2]: 46% and 66% | Total Cell Count [2]: 156 and 122 | Population Apoptotic (%) [3]: 44% and 31% | Population Fragmented Nuclei (%) [3]: 15% and 29% | Population Healthy Nuclei (%) [3]: 69% and 54% | Population Hoechst High Intensity Objects (%) [3]: 1% and 0% | Population Mitochondria Different-Phenotype (%) [3]: 1% and 3% | Population Mitotic Cells (%) [3]: 55% and 68% | Population Normal (%) [3]: 98% and 99% | Population Pyknosed Nuclei (%) [3]: 14% and 15% | Population Tubulin-Different-Phenotype (%) [3]: 24% and 46% | Total Cell Count [3]: 124 and 103 | Population Apoptotic (%) [4]: 57% and 33% | Population Fragmented Nuclei (%) [4]: 21% and 42% | Population Healthy Nuclei (%) [4]: 66% and 38% | Population Hoechst High Intensity Objects (%) [4]: 1% and 2% | Population Membrane Permeable-Phenotype (%) [4]: 0% and 8% | Population Mitochondria Different-Phenotype (%) [4]: 15% and 25% | Population Mitotic Cells (%) [4]: 42% and 66% | Population Normal (%) [4]: 98% and 97% | Population Pyknosed Nuclei (%) [4]: 12% and 19% | Population Tubulin-Different-Phenotype (%) [4]: 38% and 85% | Total Cell Count [4]: 168 and 126 | Population Apoptotic (%) [5]: 50% and 47% | Population Fragmented Nuclei (%) [5]: 25% and 30% | Population Healthy Nuclei (%) [5]: 60% and 48% | Population Hoechst High Intensity Objects (%) [5]: 1% and 4% | Population Membrane Permeable-Phenotype (%) [5]: 1% and 4% | Population Mitochondria Different-Phenotype (%) [5]: 1% and 4% | Population Mitotic Cells (%) [5]: 50% and 52% | Population Normal (%) [5]: 98% and 95% | Population Pyknosed Nuclei (%) [5]: 13% and 20% | Total Cell Count [5]: 135 and 95 | Population Apoptotic (%) [6]: 60% and 35% | Population Fragmented Nuclei (%) [6]: 25% and 45% | Population Healthy Nuclei (%) [6]: 65% and 40% | Population Hoechst High Intensity Objects (%) [6]: 2% and 1% | Population Membrane Permeable-Phenotype (%) [6]: 0% and 12% | Population Mitochondria Different-Phenotype (%) [6]: 13% and 18% | Population Mitotic Cells (%) [6]: 40% and 64% | Population Normal (%) [6]: 97% and 98% | Population Pyknosed Nuclei (%) [6]: 9% and 14% | Population Tubulin-Different-Phenotype (%) [6]: 35% and 89% | Total Cell Count [6]: 168 and 121

CC(C)(c1ccc(O)cc1)c1ccc(O)cc1 [BISPHENOL A]
Population Apoptotic (%) [1]: 18.37% and 18.42% | Population Fragmented Nuclei (%) [1]: 10.19% and 4.35% | Population Healthy Nuclei (%) [1]: 58.6% and 79.13% | Population Hoechst High Intensity Objects (%) [1]: 0% | Population Membrane Permeable-Phenotype (%) [1]: 2.17% and 2.75% | Population Mitochondria Different-Phenotype (%) [1]: 8.7% and 5.49% | Population Mitotic Cells (%) [1]: 81.63% and 81.58% | Population Normal (%) [1]: 100% | Population Pyknosed Nuclei (%) [1]: 31.21% and 16.52% | Population Tubulin-Different-Phenotype (%) [1]: 15.22% and 10.44% | Total Cell Count [1]: 157 and 230 | Population Apoptotic (%) [2]: 4.76% and 2.94% | Population Fragmented Nuclei (%) [2]: 8.94% and 3.67% | Population Healthy Nuclei (%) [2]: 67.6% and 82.45% | Population Hoechst High Intensity Objects (%) [2]: 0% | Population Membrane Permeable-Phenotype (%) [2]: 3.31% and 0.99% | Population Mitochondria Different-Phenotype (%) [2]: 7.44% and 5.45% | Population Mitotic Cells (%) [2]: 95.24% and 97.06% | Population Normal (%) [2]: 100% | Population Pyknosed Nuclei (%) [2]: 23.46% and 13.88% | Population Tubulin-Different-Phenotype (%) [2]: 14.88% and 19.31% | Total Cell Count [2]: 179 and 245 | Population Fragmented Nuclei (%) [3]: 7.23% and 3.8% | Population Healthy Nuclei (%) [3]: 68.07% and 86.92% | Population Hoechst High Intensity Objects (%) [3]: 0% | Population Membrane Permeable-Phenotype (%) [3]: 4.42% and 3.88% | Population Mitochondria Different-Phenotype (%) [3]: 5.31% and 2.91% | Population Mitotic Cells (%) [3]: 90.24% and 59.09% | Population Normal (%) [3]: 100% | Population Pyknosed Nuclei (%) [3]: 24.7% and 9.28% | Population Tubulin-Different-Phenotype (%) [3]: 14.16% and 12.14% | Total Cell Count [3]: 166 and 237 | Population Apoptotic (%) [4]: 6.45% and 4.76% | Population Fragmented Nuclei (%) [4]: 7.18% and 3.7% | Population Healthy Nuclei (%) [4]: 76.92% and 87.65% | Population Hoechst High Intensity Objects (%) [4]: 0% | Population Membrane Permeable-Phenotype (%) [4]: 2.67% and 1.88% | Population Mitochondria Different-Phenotype (%) [4]: 6% and 4.23% | Population Mitotic Cells (%) [4]: 93.55% and 95.24% | Population Normal (%) [4]: 100% | Population Pyknosed Nuclei (%) [4]: 15.9% and 8.64% | Population Tubulin-Different-Phenotype (%) [4]: 16% and 16.43% | Total Cell Count [4]: 195 and 243 | Population Apoptotic (%) [5]: 50% and 33.33% | Population Fragmented Nuclei (%) [5]: 8.98% and 4.96% | Population Healthy Nuclei (%) [5]: 86.23% and 86.36% | Population Hoechst High Intensity Objects (%) [5]: 0% | Population Membrane Permeable-Phenotype (%) [5]: 0.69% and 2.39% | Population Mitochondria Different-Phenotype (%) [5]: 11.11% and 3.83% | Population Mitotic Cells (%) [5]: 50% and 66.67% | Population Normal (%) [5]: 100% | Population Pyknosed Nuclei (%) [5]: 4.79% and 8.68% | Population Tubulin-Different-Phenotype (%) [5]: 3.47% and 12.92% | Total Cell Count [5]: 167 and 242 | Population Apoptotic (%) [6]: 25% and 14.29% | Population Fragmented Nuclei (%) [6]: 8.49% and 3.36% | Population Healthy Nuclei (%) [6]: 85.85% and 90.76% | Population Hoechst High Intensity Objects (%) [6]: 0% | Population Membrane Permeable-Phenotype (%) [6]: 0% and 4.63% | Population Mitotic Cells (%) [6]: 75% and 85.71% | Population Normal (%) [6]: 100% | Population Pyknosed Nuclei (%) [6]: 5.66% and 5.88% | Population Tubulin-Different-Phenotype (%) [6]: 7.14% and 18.52% | Total Cell Count [6]: 212 and 238
